Results on 3 compounds are retold here after ChEMBL document CHEMBL3351841, “Differential modes of peptide binding onto replicative sliding clamps from various bacterial origins” (J Med Chem, 2014).

Where a SMILES comes first, the peptide text is derived from it. [ ]: non-standard residue; d: D form. Phe(3,4-Cl2) = N[C@@H](Cc1ccc(Cl)c(Cl)c1)C(=O)O; Cha = N[C@@H](CC1CCCCC1)C(=O)O

A short description of experiment [1]: Binding affinity to Mycobacterium tuberculosis DNA sliding clamp protein expressed in Escherichia coli BL21(DE3) pLys at 25 degC by SPR assay. The gist of the method:
(§1)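 SPR competition at 25 °C in Hepes 10 mM pH 7.4, 0.15 M NaCl, 3 mM EDTA. Clamp (0.25 μM) preincubated with challenger peptide (1.5 nM to 100 μM), then injected over a chip loaded with P1 peptide. IC50 taken from inhibition of clamp/P1 binding; at least three independent experiments.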
In general terms: Surface plasmon resonance follows binding to a sensor surface in real time, without labels.

A short description of experiment [2]: Binding affinity to Escherichia coli DNA sliding clamp protein expressed in Escherichia coli BL21(DE3) pLys at 25 degC by SPR assay. The gist of the method:
(§2)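 Competition SPR at 25 °C in Hepes 10 mM pH 7.4, 0.15 M NaCl, 3 mM EDTA. Clamp (0.25 μM) was preincubated with challenger peptide (1.5 nM to 100 μM), then injected over a chip carrying immobilized P1 peptide (Pol IV C-terminal heptamer). IC50 was taken from inhibition of clamp/P1 binding.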

In experiment [3] the test system is Escherichia coli. Kind of experiment: Binding affinity to Escherichia coli DNA sliding clamp protein expressed in Escherichia coli BL21(DE3) pLys assessed as association constant at 25 degC by SPR assay. In outline:
(§3)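 Biacore SPR at 25 °C in 10 mM Hepes pH 7.4, 0.15 M NaCl, 3 mM EDTA. The E. coli Pol IV C-terminal heptamer (P1) was immobilized, and the clamp (Ni-NTA then MonoQ purified) was injected at 0.125–2 μM at 50 μL/min. After background subtraction, data were fit to a 1:1 Langmuir model to give KA.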

Experiment [4] is described as follows: Binding affinity to Pseudomonas aeruginosa DNA sliding clamp protein expressed in Escherichia coli BL21(DE3) pLys at 25 degC by SPR assay. The gist of the method:
as §2

Experiment [5] concerns Pseudomonas aeruginosa. The experiment in a line: Binding affinity to Pseudomonas aeruginosa DNA sliding clamp protein expressed in Escherichia coli BL21(DE3) pLys assessed as association constant at 25 degC by SPR assay. In outline:
as §3

In experiment [6] the test system is Bacillus subtilis. The experiment in a line: Binding affinity to Bacillus subtilis DNA sliding clamp protein expressed in Escherichia coli BL21(DE3) pLys assessed as association constant at 25 degC by SPR assay. In outline: as §3
Experiment [7] can be described thus: Binding affinity to Bacillus subtilis DNA sliding clamp protein expressed in Escherichia coli BL21(DE3) pLys at 25 degC by SPR assay. The gist of the method:
as §2

The test system of experiment [8] is Mycobacterium tuberculosis. The experiment in a line: Binding affinity to Mycobacterium tuberculosis DNA sliding clamp protein expressed in Escherichia coli BL21(DE3) pLys assessed as association constant at 25 degC by SPR assay. The gist of the method: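 Direct SPR binding at 25 °C in 10 mM Hepes pH 7.4, 0.15 M NaCl, 3 mM EDTA. Ni-NTA/MonoQ-purified clamp (0.125−2 μM) injected at 50 μL/min over immobilized P1, the E. coli Pol IV C-terminal heptamer. Background subtracted; 1:1 Langmuir fit gives KA.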

The test system of experiment [9] is Staphylococcus aureus. Kind of experiment: Binding affinity to Staphylococcus aureus DNA sliding clamp protein expressed in Escherichia coli BL21(DE3) pLys assessed as association constant at 25 degC by SPR assay. The gist of the method: as §3
Experiment [10] in a line: Binding affinity to Staphylococcus aureus DNA sliding clamp protein expressed in Escherichia coli BL21(DE3) pLys at 25 degC by SPR assay. In outline: as §2
A short description of experiment [11]: Binding affinity to Bacillus subtilis DNA sliding clamp protein expressed in Escherichia coli BL21(DE3) pLys at 30 degC by ITC assay. The gist of the method:
(§4)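 ITC at 30 °C. Peptide (200–600 μM) was injected stepwise (2 μL) into clamp solution (20–60 μM), with peptide/SC ratio 10, in Hepes 10 mM pH 7.4, NaCl 0.15 M, EDTA 3 mM. Peptide-into-buffer controls were subtracted, and N, KD, ΔH and ΔS were derived. Performed at least twice.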
(In general: ITC needs no label: the signal is the heat of the interaction.)

Experiment [12] in a line: Binding affinity to Bacillus subtilis DNA sliding clamp protein expressed in Escherichia coli BL21(DE3) pLys by SPR assay. The gist of the method:
as §2

Experiment [13] in a line: Binding affinity to Staphylococcus aureus DNA sliding clamp protein expressed in Escherichia coli BL21(DE3) pLys by SPR assay. In outline: as §2
The nature of experiment [14]: Binding affinity to Staphylococcus aureus DNA sliding clamp protein expressed in Escherichia coli BL21(DE3) pLys at 30 degC by ITC assay. In outline:
as §4

A short description of experiment [15]: Binding affinity to Escherichia coli DNA sliding clamp protein expressed in Escherichia coli BL21(DE3) pLys by SPR assay. In outline:
as §2

Experiment [16] in a line: Binding affinity to Escherichia coli DNA sliding clamp protein expressed in Escherichia coli BL21(DE3) pLys at 25 degC by ITC assay. In outline: (§5)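 iTC200 calorimetry at 25 °C. Peptide (200–600 μM) was titrated in 2 μL injections into clamp (20–60 μM), with peptide/SC ratio 10, in 10 mM Hepes pH 7.4, 0.15 M NaCl, 3 mM EDTA. Data were corrected against peptide-into-buffer controls and fit for N, KD, ΔH and ΔS. At least two experiments.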

A short description of experiment [17]: Binding affinity to Bacillus subtilis DNA sliding clamp protein expressed in Escherichia coli BL21(DE3) pLys at 25 degC by ITC assay. In outline:
as §5

Experiment [18] is described as follows: Binding affinity to Escherichia coli DNA sliding clamp protein expressed in Escherichia coli BL21(DE3) pLys at 30 degC by ITC assay. In outline: as §4
Experiment [19] is described as follows: Binding affinity to Pseudomonas aeruginosa DNA sliding clamp protein expressed in Escherichia coli BL21(DE3) pLys at 30 degC by ITC assay. In outline:
as §4

Experiment [20] can be described thus: Binding affinity to Pseudomonas aeruginosa DNA sliding clamp protein expressed in Escherichia coli BL21(DE3) pLys by SPR assay. The gist of the method:
as §2

The nature of experiment [21]: Binding affinity to Mycobacterium tuberculosis DNA sliding clamp protein expressed in Escherichia coli BL21(DE3) pLys by SPR assay. In outline: as §1
Experiment [22] can be described thus: Binding affinity to Pseudomonas aeruginosa DNA sliding clamp protein expressed in Escherichia coli BL21(DE3) pLys at 25 degC by ITC assay. In outline:
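His-tagged P. aeruginosa (PAO1) dnaN clamp from pET-15b, IPTG 0.1 mM at 28 °C overnight; Ni-NTA then MonoQ purified, ultracentrifuged. Peptide (200–600 μM) titrated in 2 μL injections into clamp (20–60 μM), peptide/clamp ratio 10, in 10 mM Hepes pH 7.4, 0.15 M NaCl, 3 mM EDTA. Heat of peptide into buffer subtracted; KD, N, ΔH, ΔS fitted; at least two runs.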

The nature of experiment [23]: Binding affinity to Mycobacterium tuberculosis DNA sliding clamp protein expressed in Escherichia coli BL21(DE3) pLys at 25 degC by ITC assay. In outline:
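ITC at 25 °C. Peptide (200−600 μM) titrated in 2 μL injections into clamp (20−60 μM) at a peptide/clamp ratio of 10, in 10 mM Hepes pH 7.4, 0.15 M NaCl, 3 mM EDTA. Corrected using peptide-into-buffer controls. N, KD, ΔH and ΔS fitted; at least two experiments.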

The term Kd denotes a measure of binding affinity in units of concentration. As to H-RQLVLGL-OH, the Kd in experiment [1] was 0.24 µM; in experiment [2], 0.23 µM; in experiment [4], 0.58 µM; in experiment [7], 0.29 µM; in experiment [10], 0.25 µM. For the same compound, the KA came out at 4.2 ×10⁶ /M in experiment [3]; 1.7 ×10⁶ /M in experiment [5]; 3.5 ×10⁶ /M in [6]; 4.6 ×10⁶ /M in experiment [8]; 4.1 ×10⁶ /M in experiment [9].
The term IC50 denotes the midpoint of a concentration-inhibition curve. Consider `CC(=O)N[C@@H](CCC(N)=O)C(=O)N[C@@H](CC1CCCCC1)C(=O)N[C@@H](CC(=O)O)C(=O)N[C@@H](CC(C)C)C(=O)N[C@@H](Cc1ccccc1)C(=O)O` (Ac-Q[Cha]DLF-OH), for which the Kd came out at 8.2 µM in [11]; 29 µM in experiment [14]; 0.23 µM in experiment [16]; 12.3 µM in experiment [17]; 1 µM in experiment [18]; 0.64 µM in experiment [19]. Moreover, the results for the IC50 in experiment [12] (read-out: IC50), in [13] (read-out: IC50) and in [15] were 2.1 µM, 1.54 µM and 0.17 µM, respectively.
As for `CC(=O)N[C@@H](CCC(N)=O)C(=O)N[C@@H](CC1CCCCC1)C(=O)N[C@@H](CC(=O)O)C(=O)N[C@@H](CC(C)C)C(=O)N[C@@H](Cc1ccc(Cl)c(Cl)c1)C(=O)O` (Ac-Q[Cha]DL[Phe(3,4-Cl2)]-OH), the IC50 entry in [12] is “Not Active”; in experiment [20], 0.14 µM; in experiment [13] it was “Not Active”; in experiment [15] it was 0.08 µM; in [21], 0.85 µM. Also, the values for the Kd in experiment [16], in [22] and in experiment [23] were 0.05 µM, 0.099 µM and 0.75 µM, respectively.
